Source: ChEMBL document CHEMBL4261557, “MAO inhibitory activity of bromo-2-phenylbenzofurans: synthesis, in vitro study, and docking calculations” (Medchemcomm, 2017)

What follows are compounds tested against T1, Amine oxidase [flavin-containing] B (Homo sapiens, UniProt P27338) (assay: (§1) Inhibition of recombinant human MAO-B expressed in baculovirus infected insect cells assessed as reduction in H2O2 production at 100 uM using p-tyramine as substrate pretreated for 15 mins followed by substrate addition and measured over 15 mins by Amplex red reagent based fluorimetric assay relative to control). Details: 0.25 h.
T1 sequence (P27338 whole entry): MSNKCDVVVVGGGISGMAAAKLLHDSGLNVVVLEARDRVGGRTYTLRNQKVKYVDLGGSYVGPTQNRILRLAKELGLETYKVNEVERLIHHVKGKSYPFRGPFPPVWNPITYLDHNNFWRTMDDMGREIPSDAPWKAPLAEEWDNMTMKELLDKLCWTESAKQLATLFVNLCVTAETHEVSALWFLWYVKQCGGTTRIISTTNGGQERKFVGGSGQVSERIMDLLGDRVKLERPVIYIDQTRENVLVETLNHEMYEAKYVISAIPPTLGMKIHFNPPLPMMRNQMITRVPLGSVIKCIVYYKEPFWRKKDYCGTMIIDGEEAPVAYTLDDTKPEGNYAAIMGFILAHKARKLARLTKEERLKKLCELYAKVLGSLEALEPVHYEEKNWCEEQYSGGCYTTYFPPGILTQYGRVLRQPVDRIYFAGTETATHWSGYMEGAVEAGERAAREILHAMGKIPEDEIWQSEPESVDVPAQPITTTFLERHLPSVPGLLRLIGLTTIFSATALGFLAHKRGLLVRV
Outline: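 hMAO-B from baculovirus-infected BTI-TN-5B1-4 insect cells, 7.5 μg protein, matched to 165 pmol p-tyramine/min. Preincubated with inhibitor in 0.05 M phosphate buffer pH 7.4, 15 min at 37 °C. Started with 200 μM Amplex Red, 1 U mL–1 HRP, 1 mM p-tyramine (final). Fluorescence (ex 545/em 590 nm) over 15 min at 37 °C, minus no-enzyme background; percent inhibition at 100 μM.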
For Cc1ccc2oc(-c3ccc(Br)cc3)cc2c1, the inhibition at 100 µM was 46.1%.

What follows are compounds tested against T1, Amine oxidase [flavin-containing] B (assay: biochemical). Details: not given.
c1ccc(-c2cc3ccccc3o2)cc1 showed an IC50 of over 100 µM. Compound Cc1cccc2cc(-c3ccccc3)oc12 has an IC50 of 10.7 µM. For Brc1ccccc1-c1cc2ccccc2o1, the IC50 was 1.13 µM. Work on Cc1cccc2cc(-c3ccccc3Br)oc12 yielded an IC50 of 9.68 µM. For Cc1ccc2oc(-c3ccccc3)cc2c1, the IC50 was 0.88 µM. Brc1ccc(-c2cc3ccccc3o2)cc1 gave an IC50 of 0.34 µM. Cc1ccc2oc(-c3ccccc3Br)cc2c1 showed an IC50 of 0.2 µM. Cc1ccc2oc(-c3cccc(Br)c3)cc2c1 was tested, and the IC50 was 0.25 µM. With Brc1cccc(-c2cc3ccccc3o2)c1 the IC50 was 1.17 µM. In the case of Cc1ccc2oc(-c3ccc(Br)cc3)cc2c1, the IC50 is reported as 100 µM. In the case of Cc1cccc2cc(-c3cccc(Br)c3)oc12, the IC50 is reported as 3.98 µM. In the case of Cc1cccc2cc(-c3ccc(Br)cc3)oc12, the IC50 is reported as 0.95 µM.

What follows are compounds tested on SH-SY5Y (assay: Cytotoxicity against human SH-SY5Y cells assessed as reduction in cell viability at 1 to 10 uM after 24 hrs by MTT assay). Details: not given.
Type: cell-based
Outline: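 SH-SY5Y neuroblastoma cells seeded at 1.106 mL–1, incubated overnight, then exposed 24 h to compound at 1 or 10 μM in 1% DMSO; 1% DMSO as negative control. MTT (5 mg ml–1 in PBS, 10%) added for 2 h at 37 °C, crystals dissolved in DMSO, absorbance 540 nm; viability = treated/control absorbance × 100. Mean ± S.E.M., ≥5 cultures.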
With c1ccc(-c2cc3ccccc3o2)cc1 the Activity was “Non-Toxic”. In the case of Cc1cccc2cc(-c3ccccc3)oc12, the Activity is reported as “Non-Toxic”. In the case of Brc1ccccc1-c1cc2ccccc2o1, the Activity is reported as “Non-Toxic”. In the case of Cc1cccc2cc(-c3ccccc3Br)oc12, the Activity is reported as “Non-Toxic”. With Cc1ccc2oc(-c3ccccc3)cc2c1 the Activity was “Non-Toxic”. With Brc1ccc(-c2cc3ccccc3o2)cc1 the Activity was “Non-Toxic”. Cc1ccc2oc(-c3ccccc3Br)cc2c1 was tested, and the Activity was “Non-Toxic”. For Cc1ccc2oc(-c3cccc(Br)c3)cc2c1, the Activity was “Non-Toxic”. With Brc1cccc(-c2cc3ccccc3o2)c1 the Activity was “Non-Toxic”. For Cc1ccc2oc(-c3ccc(Br)cc3)cc2c1, the Activity was “Non-Toxic”. With Cc1cccc2cc(-c3cccc(Br)c3)oc12 the Activity was “Non-Toxic”. Cc1cccc2cc(-c3ccc(Br)cc3)oc12 was tested, and the Activity was “Non-Toxic”.

These compounds were tested against T2, Amine oxidase [flavin-containing] A (Homo sapiens, UniProt P21397) (assay: as §1, with “MAO-A” for “MAO-B”). Details: 0.25 h.
T2 sequence (P21397 whole entry): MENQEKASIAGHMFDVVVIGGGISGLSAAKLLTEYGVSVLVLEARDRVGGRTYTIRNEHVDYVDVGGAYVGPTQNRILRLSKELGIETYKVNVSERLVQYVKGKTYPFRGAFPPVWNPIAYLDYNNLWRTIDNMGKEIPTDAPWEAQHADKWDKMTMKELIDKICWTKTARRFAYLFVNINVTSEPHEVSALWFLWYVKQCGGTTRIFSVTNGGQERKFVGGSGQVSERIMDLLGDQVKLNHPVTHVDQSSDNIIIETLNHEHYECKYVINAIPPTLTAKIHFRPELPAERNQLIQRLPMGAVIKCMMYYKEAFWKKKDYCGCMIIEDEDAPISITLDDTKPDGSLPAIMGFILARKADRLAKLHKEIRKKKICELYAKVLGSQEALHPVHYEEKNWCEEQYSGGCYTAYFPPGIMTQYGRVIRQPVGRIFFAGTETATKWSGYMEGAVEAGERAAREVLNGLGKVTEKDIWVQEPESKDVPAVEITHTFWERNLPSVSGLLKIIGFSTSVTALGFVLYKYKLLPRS
Cc1cccc2cc(-c3ccccc3)oc12 was tested, and the inhibition at 100 µM was 53.9%. For Cc1cccc2cc(-c3ccccc3Br)oc12, the inhibition at 100 µM was 44.8%. Brc1cccc(-c2cc3ccccc3o2)c1 gave an inhibition at 100 µM of 51%. Cc1cccc2cc(-c3ccc(Br)cc3)oc12 showed an inhibition at 100 µM of 46.8%.

The compounds below were run against T2, Amine oxidase [flavin-containing] A (assay: Inhibition of recombinant human MAO-A expressed in baculovirus infected insect cells assessed as reduction in H2O2 production using p-tyramine as substrate pretreated for 15 mins followed by substrate addition and measured over 15 mins by Amplex red reagent based fluorimetric assay). Details: not given.
c1ccc(-c2cc3ccccc3o2)cc1 gave an IC50 of over 100 µM. Cc1cccc2cc(-c3ccccc3)oc12 gave an IC50 of 100 µM. In the case of Brc1ccccc1-c1cc2ccccc2o1, the IC50 is reported as 8.12 µM. For Cc1cccc2cc(-c3ccccc3Br)oc12, the IC50 was 100 µM. Work on Cc1ccc2oc(-c3ccccc3)cc2c1 yielded an IC50 of over 100 µM. Brc1ccc(-c2cc3ccccc3o2)cc1 showed an IC50 of over 100 µM. Compound Cc1ccc2oc(-c3ccccc3Br)cc2c1 has an IC50 of 11 µM. With Cc1ccc2oc(-c3cccc(Br)c3)cc2c1 the IC50 was over 100 µM. In the case of Brc1cccc(-c2cc3ccccc3o2)c1, the IC50 is reported as 100 µM. Cc1ccc2oc(-c3ccc(Br)cc3)cc2c1 was tested, and the IC50 was over 100 µM. Compound Cc1cccc2cc(-c3cccc(Br)c3)oc12 has an IC50 of over 100 µM. Cc1cccc2cc(-c3ccc(Br)cc3)oc12 was tested, and the IC50 was 100 µM.

Species on record: Homo sapiens
Test: Selectivity index, ratio of IC50 for recombinant human MAO-A expressed in baculovirus infected insect cells to IC50 for recombinant human MAO-B expressed in baculovirus infected insect cells
Details: not given
Outline: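 Ratio of IC50 against hMAO-A to IC50 against hMAO-B, both measured by the Amplex Red/p-tyramine fluorimetric assay with recombinant enzymes from insect cells.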
Cc1cccc2cc(-c3ccccc3)oc12 was tested, and the Ratio IC50 was 9.3. For Brc1ccccc1-c1cc2ccccc2o1, the Ratio IC50 was 7.2. Work on Cc1cccc2cc(-c3ccccc3Br)oc12 yielded a Ratio IC50 of 11.5. With Cc1ccc2oc(-c3ccccc3)cc2c1 the Ratio IC50 was over 114. For Brc1ccc(-c2cc3ccccc3o2)cc1, the Ratio IC50 was over 294. With Cc1ccc2oc(-c3ccccc3Br)cc2c1 the Ratio IC50 was 55. In the case of Cc1ccc2oc(-c3cccc(Br)c3)cc2c1, the Ratio IC50 is reported as over 400. Brc1cccc(-c2cc3ccccc3o2)c1 showed a Ratio IC50 of 85.5. With Cc1cccc2cc(-c3cccc(Br)c3)oc12 the Ratio IC50 was over 25.2. Cc1cccc2cc(-c3ccc(Br)cc3)oc12 was tested, and the Ratio IC50 was 95.2.
